From ChEMBL document CHEMBL2062401, “New pyrimido[5,4-e]pyrrolo[1,2-c]pyrimidines: synthesis, 2D-QSAR, anti-inflammatory, analgesic and ulcerogenicity studies” (Eur J Med Chem, 2012)
Activity calls are given as the source filed them. No cut-off for these calls is given here.

Experiments:
Rattus norvegicus [1] = test: Antiinflammatory activity in Wistar albino rat assessed as inhibition of carrageenan-induced paw edema at 0.029 mmol/kg, po dosed 1 hr before carrageenan challenge measured 2 hrs post carrageenan-induced inflammation
Rattus norvegicus [2] = test: Gastrointestinal toxicity in Wistar albino rat assessed as incidence of stomach ulceration at 0.029 mmol/kg, po; type: organism-based; conditions: in vivo
How it was run: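 Rats given single oral dose suspended in saline with few drops Tween 80 (groups of 6); killed under deep ether anaesthesia 5 h after treatment; stomach opened along greater curvature and examined for lesions or bleeding; ulceration expressed as number of rats affected per group.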

Homo sapiens = species: Homo sapiens; test: Selectivity index, ratio of inhibition of COX1 to inhibition of COX2 by Cayman's COX activity assay
How it was run: (§1)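 COX peroxidase activity measured with a commercial COX activity assay kit (Kulmacz and Lands method), per manufacturer's instructions; % inhibition of COX-1 and COX-2 determined, selectivity expressed as ratio of COX-1 to COX-2 % inhibition.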

[3] = Lipophilicity, log P of the compound; type: physicochemical; conditions: octanol/water
Rattus norvegicus [4] = test: Antiinflammatory activity in po dosed Wistar albino rat assessed as inhibition of carrageenan-induced paw edema dosed 1 hr before carrageenan challenge measured after carrageenan-induced inflammation; type: functional, organism-based
How it was run: (§2)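 Rat carrageenan paw oedema, six animals per group. Oral doses of 1, 2, 4 and 6 mg/kg in saline/Tween 80 given 1 h before 0.1 ml of 1% carrageenan s.c. into the right hind paw. Oedema measured as thickness increase over baseline. % inhibition = 100 × (1 − Vt/Vc). IC50 derived from the dose–response and reported in mg/kg and µmol/kg.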

Rattus norvegicus [5] = test: Antiinflammatory activity in Wistar albino rat assessed as inhibition of carrageenan-induced paw edema at 6 mg/kg, po dosed 1 hr before carrageenan challenge measured after carrageenan-induced inflammation; type: functional
How it was run: as §2

Rattus norvegicus [6] = test: Antiinflammatory activity in Wistar albino rat assessed as inhibition of carrageenan-induced paw edema at 1 mg/kg, po dosed 1 hr before carrageenan challenge measured after carrageenan-induced inflammation; type: functional
How it was run: as §2

Rattus norvegicus [7] = test: Antiinflammatory activity in Wistar albino rat assessed as inhibition of carrageenan-induced paw edema at 0.029 mmol/kg, po dosed 1 hr before carrageenan challenge measured 3 hrs post carrageenan-induced inflammation
[8] = target: Prostaglandin G/H synthase 1 (Homo sapiens) (UniProt P23219); test: Inhibition of COX1 by Cayman's COX activity assay
Prostaglandin G/H synthase 1 (Homo sapiens), sequence (P23219 whole entry): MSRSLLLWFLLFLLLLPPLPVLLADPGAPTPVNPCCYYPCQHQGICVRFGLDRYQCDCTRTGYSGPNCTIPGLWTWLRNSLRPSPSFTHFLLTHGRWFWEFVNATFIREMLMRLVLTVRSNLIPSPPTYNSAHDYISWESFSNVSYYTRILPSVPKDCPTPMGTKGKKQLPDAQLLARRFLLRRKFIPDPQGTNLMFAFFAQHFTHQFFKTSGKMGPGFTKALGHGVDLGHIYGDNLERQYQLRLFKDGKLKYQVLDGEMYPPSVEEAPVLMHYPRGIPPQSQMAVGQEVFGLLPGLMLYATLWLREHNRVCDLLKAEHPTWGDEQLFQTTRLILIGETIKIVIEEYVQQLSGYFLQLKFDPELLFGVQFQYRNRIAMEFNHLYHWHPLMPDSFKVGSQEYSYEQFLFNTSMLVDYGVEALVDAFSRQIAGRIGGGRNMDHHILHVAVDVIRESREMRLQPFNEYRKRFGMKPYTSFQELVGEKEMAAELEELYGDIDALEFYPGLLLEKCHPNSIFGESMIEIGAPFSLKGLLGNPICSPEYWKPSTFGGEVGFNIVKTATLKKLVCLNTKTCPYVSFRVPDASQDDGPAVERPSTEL
How it was run: as §1

Rattus norvegicus [9] = test: Antiinflammatory activity in Wistar albino rat assessed as inhibition of carrageenan-induced paw edema at 2 mg/kg, po dosed 1 hr before carrageenan challenge measured after carrageenan-induced inflammation; type: functional
How it was run: as §2

Rattus norvegicus [10] = test: Gastrointestinal toxicity in Wistar albino rat assessed as incidence of stomach ulceration at 0.029 mmol/kg, po followed by another two compound doses in second and third days measured on fourth day post dose by acute ulcerogenicity study; type: organism-based; conditions: in vivo
How it was run: (§3)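 Adult Wistar rats of both sexes, 120–150 g, groups of 6, fasted 20 h; oral dose suspended in 1% Tween (vehicle group 1% Tween); fasted 2 h, fed 2 h, fasted 20 h; further doses on days 2 and 3. Scored: % incidence/10, mean ulcers per rat, mean severity score; ulcer index = sum of the three.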

Rattus norvegicus [11] = test: Antiinflammatory activity in Wistar albino rat assessed as inhibition of carrageenan-induced paw edema at 0.029 mmol/kg, po dosed 1 hr before carrageenan challenge measured 4 hrs post carrageenan-induced inflammation
Mus musculus [12] = test: Analgesic activity in Swiss albino mouse assessed as inhibition of acetic acid-induced writhing at 0.029 mmol/kg. po dosed 1 hr before acetic acid challenge and measured during 30 mins post acetic acid challenge relative to indomethacin; type: functional; conditions: read-out: INH
How it was run: (§4)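 Swiss albino mice of either sex, 18–22 g, six per group. Oral suspension at 0.029 mmol/kg given 1 h before 0.3 ml of 1% acetic acid i.p. Contractions counted for 30 min, starting 5 min after injection. % protection = (n − n')/n × 100 against control writhing. Potency% = % inhibition of test / % inhibition of indomethacin × 100. Mean ± SEM, ANOVA with post hoc test.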

Rattus norvegicus [13] = test: Antiinflammatory activity in Wistar albino rat assessed as inhibition of carrageenan-induced paw edema at 4 mg/kg, po dosed 1 hr before carrageenan challenge measured after carrageenan-induced inflammation; type: functional
How it was run: as §2

Mus musculus [14] = test: Analgesic activity in Swiss albino mouse assessed as inhibition of acetic acid-induced writhing at 0.029 mmol/kg. po dosed 1 hr before acetic acid challenge and measured during 30 mins post acetic acid challenge; type: functional
How it was run: as §4

Rattus norvegicus [15] = test: Gastrointestinal toxicity in Wistar albino rat assessed as stomach ulcer index at 0.029 mmol/kg, po followed by another two compound doses in second and third days measured on fourth day post dose by acute ulcerogenicity study; type: organism-based; conditions: in vivo
How it was run: as §3

Rattus norvegicus [16] = test: Antiinflammatory activity in Wistar albino rat assessed as inhibition of carrageenan-induced paw edema at 0.029 mmol/kg, po dosed 1 hr before carrageenan challenge measured 1 hr post carrageenan-induced inflammation; type: functional
How it was run: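 Wistar albino rats of both sexes, 120–150 g, six per group, food withdrawn the day before. Given orally 0.029 mmol/kg in saline with a few drops of Tween 80, by stomach tube, 1 h before subplantar s.c. carrageenan (0.1 ml of 1%) into the right hind paw. Paw thickness measured at 1, 2, 3 and 4 h against baseline. % inhibition = 100 × (1 − Vt/Vc).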

SMILES	inhibition in vivo at 29 µmol/kg (Rattus norvegicus [1])	Activity (Rattus norvegicus [2])	Ratio (Homo sapiens)	logP [3]	IC50 (Rattus norvegicus [4])	inhibition in vivo at 6 mg/kg (Rattus norvegicus [5])	inhibition in vivo at 1 mg/kg (Rattus norvegicus [6])	inhibition in vivo at 29 µmol/kg (Rattus norvegicus [7])	inhibition [8]	inhibition in vivo at 2 mg/kg (Rattus norvegicus [9])	Activity (Rattus norvegicus [10])	inhibition in vivo at 29 µmol/kg (Rattus norvegicus [11])	writhing inhibition relative to indomethacin (potency %) at 29 µmol/kg (Mus musculus [12])	inhibition in vivo at 4 mg/kg (Rattus norvegicus [13])	inhibition in vivo at 29 µmol/kg (Mus musculus [14])	UI (Rattus norvegicus [15])	inhibition in vivo at 29 µmol/kg (Rattus norvegicus [16])
Cc1c(NC(=O)c2nc3c(c(=O)[nH]2)C2CCCN2C(=O)N3c2ccccc2)c(=O)n(-c2ccccc2)n1C (centres undefined)	68%	Non-toxic	1.3	2.09	6 µmol/kg	77%	30%	78%	Active	48%	5%	83%	95.7%	78%	63.3%	7.16	78%
CCOC(=O)Cc1nc2c(c(=O)[nH]1)C1CCCN1C(=O)N2c1ccccc1 (centres undefined)	80%	Non-toxic	–	1.53	11 µmol/kg	64%	12%	90%	–	32%	5%	89%	107%	60%	70.8%	7	81%
Cc1cc(-c2ccccc2)nn1C(=O)c1nc2c(c(=O)[nH]1)C1CCCN1C(=O)N2c1ccccc1 (centres undefined)	65%	Non-toxic	1.02	3.7	8 µmol/kg	60%	20%	59%	Active	45%	6.66%	62%	59.8%	65%	39.6%	10.94	78%
O=C(O)Cc1nc2c(c(=O)[nH]1)C1CCCN1C(=O)N2c1ccccc1 (centres undefined)	70%	Toxic	–	0.749	10 µmol/kg	74%	20%	72%	–	40%	8.33%	80%	87.2%	64%	57.6%	10.49	77%
